This passage reports MIC results from ChEMBL document CHEMBL1127799, “Derivatives of a novel cyclopeptolide. 1. Synthesis, antifungal activity, and structure-activity relationships” (1994).

Structures are written as SMILES. In brackets after ≈: the same amount, converted by molar mass.

Common to all, as to type: functional
Experiment [1] relates to Candida albicans. The experiment in a line: Tested for minimum inhibitory concentration against Candida albicans 124 (Candida albicans) at pH of 4.5. In short, it runs like this: (§1)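 Broth microdilution in malt extract broth, initial pH 4.5 or 6.5, with 1×10^3 CFU per 0.2 mL well of thawed stored cultures. Compound stocks were made in 5% DMSO/0.2% Tween 80 and diluted to final 0.05–100 μg/mL. Plates were incubated 48 h at 30 °C and read macroscopically. MIC was the lowest concentration with no detectable growth. Vehicle-only wells served as controls.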

Experiment [2] relates to Candida albicans. Kind of experiment: Tested for minimum inhibitory concentration against Candida albicans 124 (Candida albicans) at pH of 6.5. In short, it runs like this:
as §1

Experiment [3] has as its system Meyerozyma guilliermondii. The experiment in a line: Tested for minimum inhibitory concentration against Candida guilliermondii 80 (C.g) at pH of 6.5. In short, it runs like this:
as §1

Experiment [4] has as its system Meyerozyma guilliermondii. The experiment in a line: Tested for minimum inhibitory concentration against Candida guilliermondii 80 (C.g) at pH of 4.5. In short, it runs like this: as §1
The test system of experiment [5] is Pichia kudriavzevii. Kind of experiment: Tested for minimum inhibitory concentration against Candida krusei 132 (C.k) at pH of 4.5. In short, it runs like this: as §1
Experiment [6] has as its system Pichia kudriavzevii. The experiment in a line: Tested for minimum inhibitory concentration against Candida krusei 132 (C.k) at pH of 6.5. In short, it runs like this:
as §1

The test system of experiment [7] is Candida tropicalis. The experiment in a line: Tested for minimum inhibitory concentration against Candida tropicalis 43 (C.t) at pH of 4.5. In short, it runs like this: as §1
For experiment [8], the system named is Candida tropicalis. The experiment in a line: Tested for minimum inhibitory concentration against Candida tropicalis 43 (C.t) at pH of 6.5. A digest of the protocol:
as §1

`CC[C@@H](C)[C@H]1C(=O)NCC(=O)N(C)[C@@H](C(C)C)C(=O)N[C@@H](Cc2ccc(OC)cc2)C(=O)O[C@H](C)C(=O)N2CCCC[C@H]2C(=O)N(C)[C@@H](C(C)C)C(=O)N[C@@H](C(C)C)C(=O)N(C)[C@@H](CC(=O)NC[Si](C)(C)C)C(=O)N(C)[C@@H]([C@@H](C)CC)C(=O)N1C`: the MIC (against Candida albicans [1]; against Candida albicans [2]; in experiment [3]; in experiment [4]; with Pichia kudriavzevii [5]; against Pichia kudriavzevii [6]) was greater than 100 µg/mL each time. The MIC against Candida tropicalis [7] and with Candida tropicalis [8] was greater than 100 µg/mL in each case.
For `CC[C@@H](C)[C@H]1C(=O)NCC(=O)N(C)[C@@H](C(C)C)C(=O)N[C@@H](Cc2ccc(OC)cc2)C(=O)N[C@@H](C)C(=O)N2CCCC[C@H]2C(=O)N(C)[C@@H](C(C)C)C(=O)N[C@@H](C(C)C)C(=O)N(C)[C@@H](CC(=O)O)C(=O)N(C)[C@@H]([C@@H](C)CC)C(=O)N1C`, the MIC – broadly, the least concentration at which growth counts as inhibited – turned out to be 3.13 µg/mL (≈ 2.78 µM) against Candida albicans [1]; 6.25 µg/mL (≈ 5.55 µM) with Candida albicans [2]; 25 µg/mL (≈ 22.2 µM) in experiment [3]; 6.25 µg/mL (≈ 5.55 µM) in experiment [4]; 25 µg/mL (≈ 22.2 µM) in the experiment with Pichia kudriavzevii [5]; 50 µg/mL (≈ 44.4 µM) in the experiment with Pichia kudriavzevii [6]. Also, the MIC in the experiment on Candida tropicalis [7] turned out to be 6.25 µg/mL (≈ 5.55 µM); in the experiment on Candida tropicalis [8], 25 µg/mL (≈ 22.2 µM).
As for `CC[C@@H](C)[C@H]1C(=O)NCC(=O)N(C)[C@@H](C(C)C)C(=O)N[C@@H](Cc2ccc(OC)cc2)C(=O)O[C@H](C)C(=O)N2CCCC[C@H]2C(=O)N(C)[C@@H](C(C)C)C(=O)N[C@@H](C(C)C)C(=O)N(C)[C@@H](CC(=O)NCCN(C)C)C(=O)N(C)[C@@H]([C@@H](C)CC)C(=O)N1C`, the MIC (against Candida albicans [1]; in the experiment on Candida albicans [2]; in experiment [3]; in experiment [4]; against Pichia kudriavzevii [5]; against Pichia kudriavzevii [6]) was greater than 100 µg/mL throughout. The MIC against Candida tropicalis [7] and against Candida tropicalis [8] was greater than 100 µg/mL throughout.
`CC[C@@H](C)[C@H]1C(=O)NCC(=O)N(C)[C@@H](C(C)C)C(=O)N[C@@H](Cc2ccc(OC)cc2)C(=O)O[C@H](C)C(=O)N2CCCC[C@H]2C(=O)N(C)[C@@H](C(C)C)C(=O)N[C@@H](C(C)C)C(=O)N(C)[C@@H](CCCl)C(=O)N(C)[C@@H]([C@@H](C)CC)C(=O)N1C`: the MIC (in the experiment with Candida albicans [1]; in the experiment with Candida albicans [2]; in experiment [3]; in experiment [4]; in the experiment on Pichia kudriavzevii [5]; in the experiment with Pichia kudriavzevii [6]) was greater than 100 µg/mL in each case. The MIC in the experiment with Candida tropicalis [7] and in the experiment with Candida tropicalis [8] was greater than 100 µg/mL throughout.
In the case of `CC[C@@H](C)[C@H]1C(=O)NCC(=O)N(C)[C@@H](C(C)C)C(=O)N[C@@H](Cc2ccc(OC)cc2)C(=O)O[C@H](C)C(=O)N2CCCC[C@H]2C(=O)N(C)[C@@H](C(C)C)C(=O)N[C@@H](C(C)C)C(=O)N(C)[C@@H](CCOC(=O)c2ccccc2C(=O)O)C(=O)N(C)[C@@H]([C@@H](C)CC)C(=O)N1C`, the MIC (with Candida albicans [1]; in the experiment with Candida albicans [2]; in experiment [3]; in experiment [4]; against Pichia kudriavzevii [5]; against Pichia kudriavzevii [6]) was greater than 100 µg/mL each time. In addition, the MIC in the experiment on Candida tropicalis [7] and with Candida tropicalis [8] was greater than 100 µg/mL throughout.
Consider `CC[C@@H](C)[C@H]1C(=O)NCC(=O)N(C)[C@@H](C(C)C)C(=O)N[C@@H](Cc2ccc(OC)cc2)C(=O)O[C@H](C)C(=O)N2CCCC[C@H]2C(=O)N(C)[C@@H](C(C)C)C(=O)N[C@@H](C(C)C)C(=O)N(C)[C@@H](CCOC(C)=O)C(=O)N(C)[C@@H]([C@@H](C)CC)C(=O)N1C`, for which the MIC with Candida albicans [1] was 12.5 µg/mL (≈ 10.8 µM); in the experiment on Candida albicans [2] it was 50 µg/mL (≈ 43.3 µM); in experiment [3] it was greater than 100 µg/mL; in experiment [4] it was greater than 100 µg/mL; against Pichia kudriavzevii [5] it was greater than 100 µg/mL; with Pichia kudriavzevii [6] it was greater than 100 µg/mL. Further, the MIC was 100 µg/mL (≈ 86.6 µM) against Candida tropicalis [7] and greater than 100 µg/mL against Candida tropicalis [8].
Take `CC[C@@H](C)[C@H]1C(=O)NCC(=O)N(C)[C@@H](C(C)C)C(=O)N[C@@H](Cc2ccc(OCc3ccc(Br)cc3)cc2)C(=O)O[C@H](C)C(=O)N2CCCC[C@H]2C(=O)N(C)[C@@H](C(C)C)C(=O)N[C@@H](C(C)C)C(=O)N(C)[C@@H](CC(=O)O)C(=O)N(C)[C@@H]([C@@H](C)CC)C(=O)N1C`: the MIC (in the experiment on Candida albicans [1]; against Candida albicans [2]; in experiment [3]; in experiment [4]; against Pichia kudriavzevii [5]; against Pichia kudriavzevii [6]) was greater than 100 µg/mL each time. Besides, the MIC against Candida tropicalis [7] and in the experiment with Candida tropicalis [8] was greater than 100 µg/mL throughout.
As for `CC[C@@H](C)[C@H]1C(=O)NCC(=O)N(C)[C@@H](C(C)C)C(=O)N[C@@H](Cc2ccc(OC)cc2)C(=O)O[C@@H](C)C(=O)N2CCCC[C@H]2C(=O)N(C)[C@@H](C(C)C)C(=O)N[C@@H](C(C)C)C(=O)N(C)[C@@H](CC(=O)O)C(=O)N(C)[C@@H]([C@@H](C)CC)C(=O)N1C`, the MIC against Candida albicans [1] came out at 3.13 µg/mL (≈ 2.78 µM); with Candida albicans [2], 12.5 µg/mL (≈ 11.1 µM); in experiment [3], 100 µg/mL (≈ 88.8 µM); in experiment [4], 12.5 µg/mL (≈ 11.1 µM); in the experiment with Pichia kudriavzevii [5], 25 µg/mL (≈ 22.2 µM); against Pichia kudriavzevii [6], 50 µg/mL (≈ 44.4 µM). In addition, the MIC is 6.25 µg/mL (≈ 5.55 µM) in the experiment on Candida tropicalis [7] and 25 µg/mL (≈ 22.2 µM) with Candida tropicalis [8].
As to `CC[C@@H](C)[C@H]1C(=O)NCC(=O)N(C)[C@@H](C(C)C)C(=O)N[C@@H](CC(=O)O)C(=O)O[C@H](C)C(=O)N2CCCC[C@H]2C(=O)N(C)[C@@H](C(C)C)C(=O)N[C@@H](C(C)C)C(=O)N(C)[C@@H](CC(=O)O)C(=O)N(C)[C@@H]([C@@H](C)CC)C(=O)N1C`, the MIC was 100 µg/mL (≈ 94 µM) with Candida albicans [1]; greater than 100 µg/mL in the experiment with Candida albicans [2]; greater than 100 µg/mL in experiment [3]; greater than 100 µg/mL in experiment [4]; greater than 100 µg/mL with Pichia kudriavzevii [5]; greater than 100 µg/mL against Pichia kudriavzevii [6]. The MIC against Candida tropicalis [7] and with Candida tropicalis [8] was greater than 100 µg/mL throughout.
`CC[C@@H](C)[C@H]1C(=O)NCC(=O)N(C)[C@@H](C(C)C)C(=O)N[C@@H](Cc2ccc(OCC(=O)O)cc2)C(=O)O[C@H](C)C(=O)N2CCCC[C@H]2C(=O)N(C)[C@@H](C(C)C)C(=O)N[C@@H](C(C)C)C(=O)N(C)[C@@H](CC(=O)O)C(=O)N(C)[C@@H]([C@@H](C)CC)C(=O)N1C`: the MIC was 12.5 µg/mL (≈ 10.7 µM) in the experiment with Candida albicans [1]; 100 µg/mL (≈ 85.4 µM) in the experiment on Candida albicans [2]; greater than 100 µg/mL in experiment [3]; 25 µg/mL (≈ 21.4 µM) in experiment [4]; greater than 100 µg/mL against Pichia kudriavzevii [5]; greater than 100 µg/mL with Pichia kudriavzevii [6]. Further, the MIC against Candida tropicalis [7] is 25 µg/mL (≈ 21.4 µM); in the experiment with Candida tropicalis [8], greater than 100 µg/mL.
With `CC[C@@H](C)[C@H]1C(=O)NCC(=O)N(C)[C@@H](C(C)C)C(=O)N[C@@H](Cc2ccc(OC)cc2)C(=O)O[C@H](C)C(=O)N2CCCC[C@H]2C(=O)N(C)[C@@H](C(C)C)C(=O)N[C@@H](C(C)C)C(=O)N(C)[C@@H](CC(=O)Nc2ccc(Br)cc2)C(=O)N(C)[C@@H]([C@@H](C)CC)C(=O)N1C`, the MIC (against Candida albicans [1]; with Candida albicans [2]; in experiment [3]; in experiment [4]; in the experiment on Pichia kudriavzevii [5]; in the experiment with Pichia kudriavzevii [6]) was greater than 100 µg/mL each time. For the same molecule, the MIC in the experiment with Candida tropicalis [7] and against Candida tropicalis [8] was greater than 100 µg/mL each time.
Consider `CCCCCCCCOC(=O)C[C@H]1C(=O)N(C)[C@@H]([C@@H](C)CC)C(=O)N(C)[C@@H]([C@H](C)CC)C(=O)NCC(=O)N(C)[C@@H](C(C)C)C(=O)N[C@@H](Cc2ccc(OC)cc2)C(=O)O[C@H](C)C(=O)N2CCCC[C@H]2C(=O)N(C)[C@@H](C(C)C)C(=O)N[C@@H](C(C)C)C(=O)N1C`, for which the MIC (against Candida albicans [1]; with Candida albicans [2]; in experiment [3]; in experiment [4]; in the experiment with Pichia kudriavzevii [5]; against Pichia kudriavzevii [6]) was greater than 100 µg/mL in each case. Also, the MIC in the experiment on Candida tropicalis [7] and in the experiment on Candida tropicalis [8] was greater than 100 µg/mL in each case.
With `CC[C@@H](C)[C@H]1C(=O)NCC(=O)N(C)[C@@H](C(C)C)C(=O)N[C@@H](Cc2ccc(OC)cc2)C(=O)O[C@H](C)C(=O)N2CCCC[C@H]2C(=O)N(C)[C@@H](C(C)C)C(=O)N[C@@H](C(C)C)C(=O)N(C)[C@@H](CC(=O)OC(C)(C)C)C(=O)N(C)[C@@H]([C@@H](C)CC)C(=O)N1C`, the MIC (against Candida albicans [1]; in the experiment on Candida albicans [2]; in experiment [3]; in experiment [4]; in the experiment on Pichia kudriavzevii [5]; against Pichia kudriavzevii [6]) was greater than 100 µg/mL throughout. The MIC against Candida tropicalis [7] and against Candida tropicalis [8] was greater than 100 µg/mL in each case.
Consider `CC[C@@H](C)[C@H]1C(=O)NCC(=O)N(C)[C@@H](C(C)C)C(=O)N[C@@H](Cc2ccc(OC)cc2)C(=O)N[C@H](C)C(=O)N2CCCC[C@H]2C(=O)N(C)[C@@H](C(C)C)C(=O)N[C@@H](C(C)C)C(=O)N(C)[C@@H](CC(=O)O)C(=O)N(C)[C@@H]([C@@H](C)CC)C(=O)N1C`, for which the MIC with Candida albicans [1] is 25 µg/mL (≈ 22.2 µM); against Candida albicans [2], 100 µg/mL (≈ 88.9 µM); in experiment [3] it was greater than 100 µg/mL; in experiment [4], greater than 100 µg/mL; against Pichia kudriavzevii [5], greater than 100 µg/mL; against Pichia kudriavzevii [6], greater than 100 µg/mL. The minimum inhibitory concentration (MIC) against Candida tropicalis [7] and against Candida tropicalis [8] was greater than 100 µg/mL each time.
In the case of `CC[C@H](C)[C@H]1C(=O)NCC(=O)N(C)[C@@H](C(C)C)C(=O)N[C@@H](Cc2ccc(OC)cc2)C(=O)N[C@@H](C)C(=O)N[C@H](C)C(=O)N2CCCC[C@H]2C(=O)N(C)[C@@H](C(C)C)C(=O)N[C@@H](C(C)C)C(=O)N(C)[C@@H](CC(=O)OC(C)(C)C)C(=O)N(C)[C@@H]([C@@H](C)CC)C(=O)N1C`, the MIC (with Candida albicans [1]; in experiment [4]; against Pichia kudriavzevii [5]; with Candida tropicalis [7]) was greater than 100 µg/mL in each case.
